From PubChem
This is a sample that favours compounds with a hit; in the whole collection about 2.2% have one here.
MEX-5 binding: MEX-5 zinc finger RNA-binding disruptors – biochemical, C. elegans, fluorescence polarization, MLPCN library, primary screen; Zinc finger protein mex-5 (Caenorhabditis elegans), Q9XUB2; MEX-5/FITC-TCR2 RNA binding; stronger effect = lower value; activity score (negative = inhibition of binding), % at 10 µM; AID 1832, 2009; 300,000 compounds, 0.38% hits;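 active = inhibition past about -25% in most replicates, and total fluorescence under double the plate's negative control median, limit read from the data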;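 also: 0% = DMSO and -100% = 5 µM competing unlabeled TCR2 RNA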
GLD-1 TGE inh: GLD-1/TGE RNA complex disruptors, primary screen, biochemical, fluorescence polarization; Female germline-specific tumor suppressor gld-1 (Caenorhabditis elegans), Q17339; 320,000 compounds, 0.44% hits; AID 2280, 2010; inhibition, % at 5.96 µM; purified GLD-1 + fluorescein TGE RNA;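 active = percent inhibition above a per-plate cutoff, the plate mean of test compounds plus 3 SD, cut at about 30% in these data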;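 also: 0% = DMSO wells with GLD-1 and probe and 100% = wells lacking GLD-1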
VIM-2 inhibitor: VIM-2 metallo-beta-lactamase inhibitors, primary screen, biochemical, epi-absorbance readout, Pseudomonas aeruginosa enzyme. purified VIM-2, nitrocefin hydrolysis, epi-absorbance fluorescence. inhibition, % at 5.6 µM. 290,000 compounds, 0.89% hits. AID 1527, 2009;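 active = inhibition above the mean of all tested compounds plus 3 SD, cutoff set per screening run, cut at about 7.5% in these data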;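 also: red hydrolysis product quenches plate fluorescence so inhibitors raise well fluorescence; 0% = enzyme with DMSO and 100% = DMSO without enzyme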
EBV gp42 inh: Epstein-Barr virus gp42 inhibitors, primary screen, biochemical, uHTS, fluorescence polarization; Fluorescence polarization binding assay, mP read-out; inhibition, % (tested at 21.74 µM); 220,000 compounds, 0.42% hits; in the data active = inhibition above about 50%
Target sequence (Q1HVG2 whole entry, looked up): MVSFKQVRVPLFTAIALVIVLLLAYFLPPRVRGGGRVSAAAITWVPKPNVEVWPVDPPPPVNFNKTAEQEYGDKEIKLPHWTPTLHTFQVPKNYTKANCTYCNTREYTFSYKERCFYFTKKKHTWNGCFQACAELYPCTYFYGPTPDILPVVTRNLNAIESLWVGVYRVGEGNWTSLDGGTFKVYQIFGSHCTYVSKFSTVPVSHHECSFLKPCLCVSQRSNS
BCLXL inh: inhibitors of human Bcl-xL, primary screen, biochemical, fluorescence polarization, HTS; GST-Bcl-xL / FITC-Bim BH3 peptide fluorescence polarization; AID 2129, 2009; inhibition, % at 10.9 µM; 320,000 compounds, 0.7% hits; Bcl-2-like protein 1 (Homo sapiens), Q07817;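 active = inhibition above the mean of all tested compounds plus 3 SD, cutoff set per campaign, cut at about 30% in these data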;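 also: 0% = DMSO wells and 100% = unlabeled Bim-BH3 peptide competitor; inhibitors lower millipolarization by displacing the labeled peptide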
IMP-1 inh-1: IMP-1 metallo-beta-lactamase inhibitors, primary screen, biochemical, epi-absorbance readout, Pseudomonas aeruginosa enzyme; metallo-beta-lactamase IMP-1 (Pseudomonas aeruginosa); purified IMP-1, nitrocefin hydrolysis, epi-absorbance fluorescence; inhibition, % at 5.6 µM; 290,000 compounds, 0.45% hits;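 active = inhibition above the mean plus 3 SD of all compounds in the same screening run, cut at about 4.5% in these data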;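 also: 0% = IMP-1 with DMSO and 100% = DMSO wells lacking enzyme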
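assay system = purified recombinant IMP-1 metallo-beta-lactamase enzyme | schedule = 15 min preincubation plus 25 min reaction at 25 °C | signal = Epi-absorbance fluorescence, 480 nm excitation, 530 nm emission | read-out basis = percent inhibition from optical density relative to buffer-blank wells | controls = IMP-1 with DMSO as 0%, enzyme-free DMSO as 100%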
IMP-1 inh-2: IMP-1 metallo-beta-lactamase inhibitors, confirmation, selectivity assay for selective VIM-2 inhibitor project, biochemical, epi-absorbance readout, triplicate; inhibition, % at 5.6 µM; shares compounds with VIM-2 inhibitor; purified IMP-1, nitrocefin hydrolysis, epi-absorbance fluorescence; 1,300 tested, under 10 active; AID 1856, 2009; call rule not given here;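 also: 0% = enzyme with vehicle and 100% = vehicle without enzyme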
VIM-2 FRET ctr: VIM-2 inhibitors in FRET format, confirmation, artefact control for selective VIM-2 inhibitor project, biochemical, epi-absorbance artifact exclusion; shares compounds with VIM-2 inhibitor; purified VIM-2, CCF2 FRET substrate hydrolysis; inhibition, % at 5.6 µM; 1,300 compounds, 23% hits; AID 1857, 2009;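 active = inhibition above the mean of all tested compounds plus 3 SD, cut at about 19% in these data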;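 also: 0% = VIM-2 plus DMSO and 100% = no enzyme wells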
TEM-1 counter-1: TEM-1 serine beta-lactamase inhibitors, counter-screen for VIM-2 inhibitor project, biochemical, epi-absorbance, HTS; inhibition, % at 5.6 µM; shares compounds with VIM-2 inhibitor; 1,300 compounds, 3% hits; Purified TEM-1, nitrocefin hydrolysis, epi-absorbance fluorescence;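 active = inhibition above that campaign's mean inhibition plus 3 SD, cut at about 0.46% in these data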;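 also: 0% = TEM-1 with DMSO and 100% = TEM-1 with 100 µM potassium clavulanate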
Target sequence (P62593 whole entry, looked up): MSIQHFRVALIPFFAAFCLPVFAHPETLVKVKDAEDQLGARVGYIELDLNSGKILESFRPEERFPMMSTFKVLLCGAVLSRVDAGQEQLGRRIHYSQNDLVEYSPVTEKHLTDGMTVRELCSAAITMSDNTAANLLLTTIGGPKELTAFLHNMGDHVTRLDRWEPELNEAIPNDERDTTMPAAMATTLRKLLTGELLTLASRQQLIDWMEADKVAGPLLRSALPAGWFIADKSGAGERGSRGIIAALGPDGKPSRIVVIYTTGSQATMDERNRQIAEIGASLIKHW
VIM-2 inh conf: VIM-2 metallo-beta-lactamase inhibitors, confirmation, biochemical, epi-absorbance, hits shared with IMP-1 screen. 1,300 compounds, 96% hits. purified VIM-2, nitrocefin hydrolysis. inhibition, % at 5.6 µM. AID 2187, 2009. shares compounds with VIM-2 inhibitor;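 active = inhibition of the VIM-2 beta-lactamase enzyme above about 11% from the earlier first-round screen, limit read from the data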;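 also: 0% = VIM-2 with DMSO and 100% = buffer wells without enzyme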
VIM-2 confirm: P. aeruginosa VIM-2 enzyme inhibition – biochemical, epi-absorbance, HTS, confirmation. purified VIM-2 enzyme, nitrocefin absorbance. inhibition, % at 5.6 µM. 200 compounds, 73% hits. AID 1860, 2009. shares compounds with IMP-1 inh-1; in the data active = inhibition above about 8%;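 also: 0% = enzyme with vehicle and 100% = no enzyme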
TEM-1 counter-2: Serine beta-lactamase TEM-1 inhibition, biochemical epi-absorbance counter-screen for IMP-1/VIM-2 inhibitor program | TEM-1 beta-lactamase, nitrocefin absorbance inhibition | inhibition, % at 5.6 µM | shares compounds with IMP-1 inh-1 | 200 compounds, 50% hits; in the data active = inhibition above about 0.66%
IMP-1 inh conf: IMP-1 metallo-beta-lactamase inhibitors, confirmation, biochemical, epi-absorbance, hits shared with VIM-2 screen; purified IMP-1 enzyme, absorbance substrate hydrolysis; 200 compounds, 60% hits; shares compounds with IMP-1 inh-1; AID 2189, 2009; inhibition, % at 5.6 µM; in the data active = inhibition above about 4.9%;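 also: 0% = enzyme with vehicle and 100% = vehicle without enzyme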
GLD1 RNA confirm: GLD-1/TGE RNA binding inhibitors, retest, confirmation, biochemical, fluorescence polarization, triplicate; inhibition, % at 5.96 µM; GLD-1/FL-TGE RNA fluorescence polarization; 550 compounds, 10% hits; shares compounds with GLD-1 TGE inh;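 active = average inhibition across triplicates above the hit cutoff set in the primary screen, cut at about 32% in these data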;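 also: 0% = GLD-1 with RNA probe and DMSO and 100% = wells lacking GLD-1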
The depositor's hits bear a star; u = inconclusive; x = not tested or not shown; + = active, no number.

SMILES | MEX-5 binding | GLD-1 TGE inh | VIM-2 inhibitor | EBV gp42 inh | BCLXL inh | IMP-1 inh-1 | IMP-1 inh-2 | VIM-2 FRET ctr | TEM-1 counter-1 | VIM-2 inh conf | others
CSCc1cc(N(C)c2ccccc2)nc(-c2ccccn2)n1 | 7 | -5 | 64* | x | -4 | -3 | -4 | -56 | -7 | 72*
Cc1nn2c(NCCCN(C)C)c3c(nc2c1-c1ccccc1)CCC3 | -2 | 31* | 14* | 6 | 0 | -3 | -3 | -5 | -7 | 37* | GLD1 RNA confirm=4
Cn1c(=O)c(NCCc2ccccc2)c2c3c(cccc31)C(=O)c1ccccc1-2 | u | + | 37* | + | + | 36* | x | x | x | x | VIM-2 confirm=28*;TEM-1 counter-2=64*;IMP-1 inh conf=24*
O=C(Nc1cccc(C(F)(F)F)c1)C1=CC=CN2CCS(=O)(=O)N=C12 | x | -2 | x | x | -6 | x | x | x | x | x
COCCNC(=O)Cn1ccc2cc(S(=O)(=O)N3CCCCC3)ccc21 | 2 | 8 | -1 | x | 9 | -5 | x | x | x | x
CC(NC(=O)CN1C(=O)NC(C)(c2cccc3ccccc23)C1=O)c1ccccc1 (stereo not drawn) | 2 | -5 | -2 | x | 0 | -4 | x | x | x | x
CCn1c2ccccc2c2nnc(SCC(=O)NC3CCS(=O)(=O)C3)nc21 (stereo not drawn) | 2 | 4 | 3 | -3 | 5 | -4 | x | x | x | x
N#CCCN(C(=O)c1cc2c(s1)-c1ccccc1S(=O)(=O)C2)c1ccccc1 | -1 | 2 | -1 | x | 3 | 0 | x | x | x | x
O=C1c2ccccc2-c2onc3ccc(N4CCCC4)c1c23 | u | x | 14* | 26 | x | 2 | 4 | 4 | 2.9* | 25*
CCC(C)NC(=O)CN1C(=O)c2cccc3cccc1c23 (stereo not drawn) | 3 | x | -4 | x | x | -3 | x | x | x | x
c1ccc2c(Nc3ccc4c(c3)OCCO4)c3c(nc2c1)CCCC3 | 1 | -2 | 15* | -6 | 2 | -1 | -3 | -5 | -2 | 23*
COc1cc(/C=C/C(=O)OCC(=O)NC(=O)C2COc3ccccc3O2)ccc1OC(F)F (stereo not drawn) | x | 1 | x | x | x | x | x | x | x | x
